hDAT+cocaine – changed hDAT dopamine uptake under cocaine IC80, either direction, primary screen, cocaine antagonist project, cell-based, LLC-PK1 hDAT, [14C]-dopamine uptake, MLSMR; LLC-PK1 hDAT cells, [14C]-dopamine uptake with cocaine IC80; actives deviate in either direction; B-score at 10 µM; Sodium-dependent dopamine transporter (Homo sapiens), Q01959; 110,000 compounds, 1.3% hits;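 active = Z score or B-score, a plate-position-corrected score, falls beyond the plate's 99.7% confidence bounds, in either direction; inactive = both scores lie inside the 99.7% bounds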;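 also: scored against the spread of the other compound wells on the same plate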
PostGolgi ctrl – growth inhibition of yeast control strain, primary screen, counter-screen for post-Golgi transport modulator project; 98,000 compounds, 5% hits; inhibition, % at 10 µM; AID 738, 2007; efflux-deficient yeast background strain, growth absorbance A615, 16 h
D1 allo mod – D1 CRE-luciferase signal change, two-sided – cell-based, HEK293 D1, dopamine EC30, D1 allosteric modulator project, primary screen | 58,000 compounds, 5.9% hits | B-score at 10 µM | AID 641, 2007 | dopamine EC30 potentiation; actives deviate in either direction | D(1A) dopamine receptor (Homo sapiens), P21728;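 active = luminescence count or its row- and column-corrected plate score outside the 99.7% band of the plate's sample wells, on either side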
Target sequence (P21728 whole entry, looked up): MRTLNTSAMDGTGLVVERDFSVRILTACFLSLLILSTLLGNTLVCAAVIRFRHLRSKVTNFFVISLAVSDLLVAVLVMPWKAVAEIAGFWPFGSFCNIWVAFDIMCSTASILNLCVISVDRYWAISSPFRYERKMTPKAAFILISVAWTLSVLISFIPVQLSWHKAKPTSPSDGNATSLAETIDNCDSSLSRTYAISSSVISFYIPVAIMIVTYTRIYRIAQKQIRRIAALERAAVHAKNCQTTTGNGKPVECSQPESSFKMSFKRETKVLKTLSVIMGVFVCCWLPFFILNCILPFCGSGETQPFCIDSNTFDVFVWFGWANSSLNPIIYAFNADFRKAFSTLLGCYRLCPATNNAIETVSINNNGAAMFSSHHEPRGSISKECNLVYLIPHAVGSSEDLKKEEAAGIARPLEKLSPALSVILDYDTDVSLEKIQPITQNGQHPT
Ecoli tolC – growth inhibitors of E. coli tolC mutant, primary screen, strain BW25113 ΔtolC::kan, 384-well; OD615; growth inhibition, % at 10 µM (by protocol); 65,000 compounds, 2.2% hits; AID 573, 2007;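 active = growth inhibition at or above a cutoff equal to the mean over every tested compound plus 3 SD, cut at about 60% in these data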;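 also: growth measured after 20 h incubation at 37 °C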
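Test system: tolC-deleted E. coli BW25113; medium: LB with kanamycin 50 µg/mL; compound: single-point testing at 10 µM; incubation: 20 h compound exposure of bacteria at 37 °C; signal: OD at 615 nm; evaluation: growth inhibition in percent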
E coli WT exp – growth inhibitors of wild-type E. coli, primary screen, strain BW25113, expanded library, OD600; OD600 absorbance; 98,000 compounds, 0.15% hits; growth inhibition, % at 100 µM;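 active = growth inhibition above about 50% at one test dose, limit read from the data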;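 also: growth measured after 20 h incubation at 37 °C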
PostGolgi yeast – phenotypic screen on post-Golgi transport, primary screen | post-Golgi transport phenotypic cell assay | inhibition, % at 10 µM | 98,000 compounds, 0.9% hits | AID 739, 2007;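 also: yeast cells grown in 1536-well plates; yeast grown about 18 h at 30C before absorbance read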
* = called active by the depositor. Hits are enriched below; roughly 9.3% of the tested compounds scored in any of these assays. Rule as the data show it, unless noted: active = inhibition above about 30%; inactive = the rest.

For O=C(Cn1c(=O)[nH]c2ccsc2c1=O)NC1CCCCC1 the results were hDAT+cocaine -2.71*, PostGolgi ctrl -0.6, Ecoli tolC -7.0, E coli WT exp 2.0 and PostGolgi yeast 0.5.
CN1CCN(C(=O)c2cc3nc(-c4ccc(F)cc4)cc(C(F)(F)F)n3n2)CC1 was read as hDAT+cocaine 1.06, PostGolgi ctrl 2.1, D1 allo mod -0.339, Ecoli tolC -11.2, E coli WT exp -12.0 and PostGolgi yeast -3.3.
Screening Clc1ccc(-n2ncc3c(NCC4CCCO4)ncnc32)cc1 (stereo not drawn) returned hDAT+cocaine 0.654, PostGolgi ctrl 13.3, D1 allo mod -3.57*, Ecoli tolC 14.0, E coli WT exp 1.0 and PostGolgi yeast -4.2.
Screening COc1ccccc1CNC(=O)c1cc2c(=O)n(C)c3ccccc3c2n1C returned D1 allo mod 0.493 and Ecoli tolC -2.7.
`CC1=C(C(=O)OC2CCCCCCC2)C(c2cc3c(cc2Br)OCO3)CC(=O)N1` (stereo not drawn) gave PostGolgi ctrl 42.6*, E coli WT exp 2.0 and PostGolgi yeast 4.7.
For Cc1cccc(-n2c(N)c(C(=O)NCCN3CCOCC3)c3nc4ccccc4nc32)c1 the results were hDAT+cocaine 1.83, PostGolgi ctrl -2.5, D1 allo mod 0.219, Ecoli tolC 10.2, E coli WT exp -4.0 and PostGolgi yeast 30.3*.
Screening CCn1c2ccccc2c2nnc(SCc3cc(=O)n4ccsc4n3)nc21 returned D1 allo mod 12.5* and Ecoli tolC 7.0.
Screening CC(=O)c1ccc(-n2nncc2C(C)(C)C)cc1 returned hDAT+cocaine -0.262, PostGolgi ctrl 33.5*, D1 allo mod -0.215, Ecoli tolC -7.3, E coli WT exp -2.0 and PostGolgi yeast -8.9.
`COC(=O)c1ccc(C(=O)OC)c(NC(=O)COc2ccccc2OC)c1` gave hDAT+cocaine -0.53, PostGolgi ctrl 3.5, D1 allo mod -0.556, Ecoli tolC -5.0, E coli WT exp 0.0 and PostGolgi yeast 15.6.
For Cc1sc2ncnc(SCc3ccco3)c2c1C the results were hDAT+cocaine -1.01, PostGolgi ctrl 8.3, D1 allo mod 0.535, Ecoli tolC 12.9, E coli WT exp -10.0 and PostGolgi yeast -2.2.
`O=C(NCCCn1ccnc1)c1cc(S(=O)(=O)N2CCOCC2)c(Cl)cc1Cl` gave hDAT+cocaine 0.343, PostGolgi ctrl -9.9, Ecoli tolC -10.1, E coli WT exp -9.0 and PostGolgi yeast 3.9.
`CC1(OC(=O)C2CCCC2)C(=O)C=C2C=C(c3ccsc3)N(C(CO)CO)C=C2C1=O` (stereo not drawn) gave hDAT+cocaine -0.166.
Cc1ccccc1OCC(O)Cn1c2ccccc2c2ccccc21 (stereo not drawn) was read as hDAT+cocaine 0.94, PostGolgi ctrl 38.5*, E coli WT exp -11.0 and PostGolgi yeast -5.7.
CCCCN(CCCNC(=O)c1ccc2nc(N3CCOCC3)sc2c1)Cc1ccccc1 was read as hDAT+cocaine 2.62*, PostGolgi ctrl -3.2, E coli WT exp 0.0 and PostGolgi yeast 1.6.
`N#CCCS(=O)(=O)c1nnnn1-c1ccccc1` gave hDAT+cocaine -1.25, D1 allo mod 0.291 and Ecoli tolC -26.6.
For CCCCN(CC)S(=O)(=O)N1CCC(C(=O)NCc2ccc(F)cc2)CC1 the results were hDAT+cocaine 0.97, PostGolgi ctrl 26.1, D1 allo mod -0.809, Ecoli tolC 9.1, E coli WT exp 11.0 and PostGolgi yeast -1.1.
`O=C1c2ccccc2NC(c2ccccn2)N1c1ccc(Cl)cc1` (stereo not drawn) gave hDAT+cocaine -0.231, PostGolgi ctrl -1.1, Ecoli tolC 19.4, E coli WT exp 6.0 and PostGolgi yeast 4.0.
O=C(Cn1c(NCCCO)nc2ccccc21)c1cccs1 was read as hDAT+cocaine 0.00356, D1 allo mod -0.0119 and Ecoli tolC -8.0.
Screening COc1ccc(C(=O)Nc2cccc(OC)c2)cc1 returned hDAT+cocaine 0.305, PostGolgi ctrl 10.6, D1 allo mod -3.71*, Ecoli tolC 4.5, E coli WT exp 7.0 and PostGolgi yeast -8.7.
Cc1sc(NC(=O)c2ccco2)c(C(c2cccnc2)N2CCN(c3ccc(F)cc3)CC2)c1C (stereo not drawn) was read as hDAT+cocaine -1.61, PostGolgi ctrl 27.0, D1 allo mod -2.99*, Ecoli tolC 13.1, E coli WT exp -12.0 and PostGolgi yeast 10.0.
For COc1ccc(NC(=O)CSc2nc(-c3ccncc3)nn2CC(=O)N2CCCC2)cc1 the results were hDAT+cocaine -0.245, PostGolgi ctrl 0.0, Ecoli tolC -25.8, E coli WT exp -5.0 and PostGolgi yeast -4.4.
Screening Cc1cc(C)n(-c2nc(NCC(C)O)c3c4c(sc3n2)CCCC4)n1 (stereo not drawn) returned hDAT+cocaine -0.837, PostGolgi ctrl 20.1, D1 allo mod 0.902, Ecoli tolC 94.0*, E coli WT exp -3.0 and PostGolgi yeast 4.6.
Screening N#C/C(=C\c1cn(-c2ccccc2)nc1-c1cccnc1)c1nnc2n1CCCCC2 returned hDAT+cocaine 1.14, PostGolgi ctrl 17.3, E coli WT exp -4.0 and PostGolgi yeast -5.5.
Cc1cc(C)n(CC(=O)n2c3ccccc3c3ccccc32)n1 was read as hDAT+cocaine -0.731, PostGolgi ctrl -0.3, D1 allo mod 2.01, Ecoli tolC 15.2, E coli WT exp 3.0 and PostGolgi yeast -6.1.
CCCOc1ccc2oc(=O)c3c(c2c1)CCCN3C(=O)CN1CCN(C(=O)c2ccco2)CC1 was read as PostGolgi ctrl 13.9, D1 allo mod -0.323, Ecoli tolC 0.8, E coli WT exp 6.0 and PostGolgi yeast -4.0.
Screening CN(C)CCNc1ncnc2c1cnn2-c1ccc(Cl)cc1 returned hDAT+cocaine -0.51, PostGolgi ctrl 1.3, D1 allo mod -4.72*, Ecoli tolC -2.6, E coli WT exp 8.0 and PostGolgi yeast -1.8.
For COc1ccc(-c2cn3cc(Cl)ccc3n2)cc1OC the results were hDAT+cocaine 0.926, PostGolgi ctrl 7.5, D1 allo mod -0.018, Ecoli tolC 18.2, E coli WT exp -5.0 and PostGolgi yeast 6.0.
Screening COC(=O)c1cc(OC)c(OC)cc1NC(=O)Nc1ccccc1OC returned hDAT+cocaine -0.824, PostGolgi ctrl 17.9, D1 allo mod 0.783, Ecoli tolC -16.2, E coli WT exp 1.0 and PostGolgi yeast 9.7.
`O=C(O)c1[nH]c2ccc(Cl)cc2c1CC(=O)N1CCN(C(=O)c2ccco2)CC1` gave hDAT+cocaine -0.641, PostGolgi ctrl 6.1, D1 allo mod -0.028, Ecoli tolC -15.1, E coli WT exp 6.0 and PostGolgi yeast 7.1.
O=S(=O)(c1ccc(Br)cc1)N1CCCC1c1nc2ccccc2s1 (stereo not drawn) was read as hDAT+cocaine 0.461, PostGolgi ctrl 40.0*, E coli WT exp -15.0 and PostGolgi yeast -7.2.
